# HCV NS3 hel inh – HCV NS3 helicase inhibition | 290,000 tested, 0.56% active | inhibition, % at 10.9 µM | NS3 helicase DNA unwinding, Cy5 molecular beacon fluorescence;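 active = inhibition above the mean of all tested compounds plus 3 SD, set per campaign, cut at about 35% in these data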
#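 System: HCV NS3 helicase fragment; control set: DMSO and thioflavine S; technique: Cy5 fluorescence at 0 and 60 min, beacon hairpin quenching; reagent: beacon DNA duplex substrate plus ATP; replicates: singlicate; schedule: 1 h reaction at 25 °C, ATP-initiated; medium: MOPS buffer pH 6.5 with MgCl2, DTT, Tween20, BSA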
# HCV core dimer – blocks dimerization of HCV core protein. TR-FRET GST/Flag-core106 dimerization, 1536-well. inhibition, % at 5 µM. 300,000 tested, 0.33% active;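 active = inhibition above the mean of all tested compounds plus 3 SD, set per screening campaign, cut at about 45% in these data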
#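 assay system = GST-tagged and Flag-tagged HCV core protein residues 1-106 | controls = unlabelled core106 and no-GST-core106 wells | incubation = compound-protein-antibody incubation 4 h at 22.5 °C | probe or stimulus = Eu donor and XL665 acceptor anti-tag antibodies | read-out = % inhibition based on acceptor/donor emission ratio | signal = TR-FRET 671 and 617 nm emission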
# A3A deaminase – blocks human APOBEC3A ssDNA deamination | P31941 | recombinant A3A, FAM/TAMRA ssDNA deamination fluorescence | inhibition, % at 20 µM | 330,000 tested, 0.41% active;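 active = at least 40% inhibition at 20 µM here, with at most 30% in a related deaminase screen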
# Target sequence (P31941 whole entry, looked up): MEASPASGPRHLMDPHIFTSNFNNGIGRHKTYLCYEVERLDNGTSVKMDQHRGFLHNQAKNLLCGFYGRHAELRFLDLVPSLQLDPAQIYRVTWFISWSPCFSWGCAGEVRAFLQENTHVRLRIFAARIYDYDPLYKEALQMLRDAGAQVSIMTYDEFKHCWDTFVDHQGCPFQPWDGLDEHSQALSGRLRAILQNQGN
# ABHD5 PLIN5 PPI – inhibitors of human ABHD5-perilipin-5 interaction; Split G. princeps luciferase complementation, luminescence, 4 h; inhibition, % at 4 µM; AID 602281; 360,000 tested, 0.78% active; Q00G26+Q8WTS1;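 active = inhibition above the mean inhibition across every tested compound plus 3 SD, cut at about 22% in these data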
# APOBEC3G inh – inhibitors of human APOBEC3G DNA deaminase; Q9HC16; recombinant A3G, ssDNA deamination FAM/TAMRA fluorescence; inhibition, % at 20 µM; 330,000 tested, 0.28% active; AID 493012;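 active = inhibition of at least 40% at 20 µM, with no more than 30% in the related APOBEC3A deaminase screen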
# PRMT1 inh – PRMT1 (human) inhibition, primary screen; 370,000 tested, 1.3% active; Q99873; recombinant PRMT1, activity-based probe fluorescence polarization; inhibition, % at 2.79 µM;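 active = inhibition above about 21% made by adding two undisclosed values, limit read from the data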
# Target sequence (Q99873 whole entry, looked up): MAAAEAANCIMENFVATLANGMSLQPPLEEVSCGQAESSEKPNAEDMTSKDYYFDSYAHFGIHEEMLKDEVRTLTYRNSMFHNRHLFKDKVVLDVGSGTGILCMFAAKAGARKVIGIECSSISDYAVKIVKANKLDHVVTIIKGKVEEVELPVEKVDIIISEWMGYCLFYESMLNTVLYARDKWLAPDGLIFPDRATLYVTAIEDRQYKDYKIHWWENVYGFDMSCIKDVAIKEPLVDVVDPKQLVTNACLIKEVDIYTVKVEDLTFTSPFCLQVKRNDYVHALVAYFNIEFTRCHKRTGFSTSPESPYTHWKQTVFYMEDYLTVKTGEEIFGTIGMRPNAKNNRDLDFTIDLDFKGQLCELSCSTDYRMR
# NS3 helicase cf – confirmation of Hepatitis C virus NS3 helicase inhibitors. inhibition, % at 10.9 µM. NS3 helicase DNA unwinding, Cy5 molecular beacon fluorescence. 1,600 tested, 31% active. shares compounds with HCV NS3 hel inh. AID 1943;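 active = inhibition above the mean of all tested compounds plus 3 SD, cutoff set per campaign, cut at about 36% in these data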
# FID counter trip – counter-screen for HCV NS3 helicase inhibitors: DNA intercalator displacement | shares compounds with HCV NS3 hel inh | inhibition, % at 7.9 µM | DNA fluorescent intercalator displacement, fluorescence | 1,600 tested, 4% active; in the data active = inhibition above about 37%;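 note: higher means more displacement of ethidium bromide from the DNA hairpin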
# DNA FID DR – displaces fluorescent intercalator from DNA, HCV helicase counter-screen | 120 tested, under 10 active | fluorescent intercalator displacement from DNA, fluorescence | shares compounds with HCV NS3 hel inh | IC50, µM
# APOBEC3A confirm – APOBEC3A (human) deaminase inhibition, confirmed; shares compounds with A3A deaminase; recombinant A3A, ssDNA deaminase UDG fluorescence assay; inhibition, % at 20 µM; 1,400 tested, 63% active; AID 493151;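 active = inhibition reaching a set limit, 80% of the first screen's cutoff, at 20 µM in any replicate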
# UDG A3A counter – UDG inhibition in APOBEC3A counter-screen; shares compounds with A3A deaminase; AID 504714; inhibition, % at 20 µM; UDG counterscreen, FAM/TAMRA uracil oligo fluorescence; 1,000 tested, under 10 active
# ABHD5 PLIN5 conf – ABHD5-PLIN5 interaction inhibition, confirmed; biochemical ABHD5-PLIN5 interaction, luminescence; 2,200 tested, 67% active; inhibition, % at 4 µM; shares compounds with ABHD5 PLIN5 PPI; AID 651612; in the data active = inhibition above about 23%
# HNF4 split-luc – active in HNF4 split-luciferase counter-screen for ABHD5-PLIN5 inhibitors; inhibition, % at 4 µM; HNF4 dimerization, luminescence, biochemical; shares compounds with ABHD5 PLIN5 PPI; 2,200 tested, 77% active;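 active = mean inhibition across replicate wells exceeding the computed hit threshold, cut at about 13% in these data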;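 note: light from luciferase halves that rejoin when HNF4 fusion proteins dimerize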
# PRMT1 inh conf – confirmation of human PRMT1 inhibitors; shares compounds with PRMT1 inh; recombinant His-PRMT1, activity-based probe fluorescence polarization; inhibition, % at 2.79 µM; 3,300 tested, 42% active;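 active = mean inhibition across replicates above the hit cutoff derived for the earlier primary screen, cut at about 22% in these data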
# Numbers stand for hits; 0 = inactive; - = no result given. The list is not random: actives were taken first. Their share in the collection is about 2.9%. Unless noted, the rule behind the calls is not given here.
SMILES,HCV NS3 hel inh,HCV core dimer,A3A deaminase,ABHD5 PLIN5 PPI,APOBEC3G inh,PRMT1 inh,NS3 helicase cf,FID counter trip,PRMT1 inh conf,others
CCOC(=O)C[C@@H]1OC[C@H](Cc2ccccc2)N1S(=O)(=O)c1ccc(C)cc1,-,-,-,0,-,0,-,-,-,
O=C(O)Cc1sc(N/N=C\c2ccncc2)nc1-c1ccccc1,55,0,0,24,0,41,0,0,0,ABHD5 PLIN5 conf=0;HNF4 split-luc=45
Cc1c(Cl)c(C(F)F)nn1CC(=O)NC1C(=O)N2C(C(=O)O)=C(CSc3nnnn3C)CSC12 (stereo not drawn),38,-,-,0,-,35,0,0,0,
COC(=O)c1c(-c2ccco2)csc1NC(=O)C1CC=CCC1C(=O)O (stereo not drawn),36,0,0,0,0,27,0,0,0,
C(=C\c1ccco1)/c1ccc2ccccc2n1,42.0,53.2,0,0,0,38.2,0,0,0,
CC(=O)N1CCN(Cc2cc(=O)oc3cc(C)cc(C)c23)CC1,-,-,-,0,-,0,-,-,-,
CC1=C(C(=O)N2CCOCC2)CC(CC(=O)NC2CCCCC2)C(=O)N1Cc1ccccc1 (stereo not drawn),-,-,-,0,-,0,-,-,-,
O=C(CC1CCCC1)N1CCN(S(=O)(=O)c2c(F)cccc2F)CC1,-,-,-,0,-,0,-,-,-,
Nc1c(C(=O)Nc2ccccc2)sc2nc(-c3ccco3)ccc12,82.5,0,0,0,0,52.0,0,0,40.1,
CC(Oc1cccnc1[N+](=O)[O-])C(=O)Nc1ccc(Cl)cn1 (stereo not drawn),-,-,0,0,0,0,-,-,-,
Nc1nc(-c2cc(O)ccc2[N+](=O)[O-])cc(-c2ccccc2)c1[N+](=O)[O-],96,-,0,0,0,27,0,45,0,
COc1ccc(C(c2nnnn2C(C)(C)C)N2CCN(c3nc4ccccc4s3)CC2)cc1 (stereo not drawn),0,-,-,0,-,0,-,-,-,
COc1ccc(S(=O)(=O)/N=C2/NC(=O)/C(=C\c3ccco3)S2)cc1,37,0,0,0,0,30,60,0,0,
c1coc(-c2nc(-c3ccco3)c(-c3ccco3)nc2-c2ccco2)c1,116,73,0,64,0,78,93,38,0,
O=C(COC(=O)c1ccc(C(F)(F)F)cc1)NC(=O)NC1CCCC1,-,-,0,0,0,0,-,-,-,
O=C(COC(=O)c1ccccc1O)NC1CCCc2ccccc21 (stereo not drawn),-,-,0,0,0,0,-,-,-,
O=C(CNCCc1ccc(F)cc1)Nc1cc(F)ccc1F,0,0,0,0,0,0,-,-,-,
Cc1ccc(-c2cc(C(=O)O)c3cc(Br)ccc3n2)o1,38,0,0,27,0,77,79,0,81,ABHD5 PLIN5 conf=79;HNF4 split-luc=88
Cc1ccc(C(=O)/C=C/c2ccc(-c3ccccc3[N+](=O)[O-])o2)cc1,36.9,0,0,0,0,34.1,38.8,0,0,
COc1cc(/C=C2/C(=O)NN(c3ccc(C)c(Cl)c3)C2=O)cc([N+](=O)[O-])c1O,37.3,-,0,0,0,28.4,68.3,0,0,
Cc1ccc(S(=O)ONc2cccc(NOS(=O)c3ccc(C)cc3)c2)cc1 (stereo not drawn),-,-,-,0,-,0,-,-,-,
CCCOc1cccn2c(N(C=O)Cc3ccc(OC)cc3)c(CC)nc12,-,-,-,0,-,0,-,-,-,
O=C(N/N=C\C=C\c1ccc([N+](=O)[O-])o1)c1cccs1,53.7,-,0,0,0,31.1,0,0,0,
COC(=O)c1cc2c(c3c4cc(C)ccc4n(S(=O)(=O)c4ccc(C)cc4)c13)C(=O)N(Cc1ccccc1OC)C2,-,-,-,-,-,0,-,-,-,
Nc1nc(-c2ccco2)c(-c2ccco2)s1,49,0,0,0,0,40,0,0,0,
SMILES,HCV NS3 hel inh,HCV core dimer,A3A deaminase,ABHD5 PLIN5 PPI,APOBEC3G inh,PRMT1 inh,NS3 helicase cf,FID counter trip,PRMT1 inh conf,others
CC(C)OC(=O)c1cc2c(ccn2C)n1CC(=O)N(Cc1ccccc1)c1ccc(F)cc1,38,0,0,0,0,25,0,0,0,
COC(=O)C1=C(O)/C(=C\c2ccc(CNS(=O)(=O)c3ccc(Cl)cc3)o2)N=C1C,40.1,0,0,31.6,0,56.1,0,0,0,ABHD5 PLIN5 conf=28.8;HNF4 split-luc=39.0
Nc1c2c(nc3sc4c(c13)CCCCC4)CCCCC2,0,0,0,0,0,0,-,-,-,
Cc1ccc2c(nc3s/c(=C\c4ccc(-c5ccccc5C(=O)O)o4)c(=O)n32)c1C,44,0,0,0,0,29,65,50,0,
Cc1ccccc1N1CC(C(=O)Nc2nnc(SCc3ccccn3)s2)CC1=O (stereo not drawn),0,0,0,0,0,0,-,-,-,
CC(C)(C)OC(=O)N1CCN(C(=O)c2[nH]cnc2C(=O)Nc2ccccc2F)CC1,-,-,-,0,-,0,-,-,-,
O=c1c2c(-c3ccco3)csc2nc(SCc2cn3cccnc3n2)n1-c1ccccc1,62,66,0,48,0,37,94,0,0,DNA FID DR=0
Nc1[nH]c(C(=O)c2ccc(Br)cc2)c(-c2ccccc2Cl)c1C(=O)NCCc1c[nH]c2ccccc12,-,-,-,-,-,0,-,-,-,
CC[C@]12C(=O)N(C)C[C@H]([C@@H]3C(=O)N(Cc4ccccc4)C(=O)[C@@H]31)N2C(=O)c1ccc(F)cc1,-,-,-,0,-,0,-,-,-,
